Experimental data taken from ChEMBL document CHEMBL1833940, “Discovery of 3-(2,6-dichloro-3,5-dimethoxy-phenyl)-1-{6-[4-(4-ethyl-piperazin-1-yl)-phenylamino]-pyrimidin-4-yl}-1-methyl-urea (NVP-BGJ398), a potent and selective inhibitor of the fibroblast growth factor receptor family of receptor tyrosine kinase” (J Med Chem, 2011).
Calls of active or inactive are those of the source. The rule behind the calls is not given here.

Tests used:
[1] = Plasma clearance in RT112/luc1 cells implanted athymic nude mouse at 5 mg/kg, iv by LC/MS/MS analysis; assay type: ADME, organism-based; set-up: dose 5 mg/kg, route intravenous
Method in brief: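 Female athymic nude mice carrying subcutaneous RT112/luc1 tumors (ca. 300–400 mm3). Dosing was 5 mg/kg iv by tail vein in NMP/PEG200 (1:9) or 20 mg/kg by oral gavage as a suspension in PEG300/D5W (2:1). Groups (n = 4) were sacrificed from 0.083 to 24 h. Plasma and tumor were measured by LC-MS/MS (LOQ 5 ng/mL, 10 ng/g). Noncompartmental analysis used the linear trapezoidal AUC; F was calculated from dose-normalized AUC.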

[2] = test system: SW780; assay: Antiproliferative activity against human SW780 cells overexpressing wild type FGFR3 after 72 hrs; assay type: functional, cell-based; settings: SW780, 72 h
Method in brief: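 Bladder cancer lines from ATCC or DSMZ were seeded in 96-well plates (RT4, RT112 at 8500 cells/well; others at 5000 cells/well) in growth medium. Compound dilutions or DMSO were added 24 h later and incubated 72 h. Cells were fixed with glutaraldehyde, stained with 0.05% methylene blue and eluted with 3% HCl, then OD650 nm was read.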

[3] = molecular target: MAP kinase-activated protein kinase 5 (Homo sapiens, UniProt Q8IW41); assay: Inhibition of recombinant MK5
Method in brief: (§1)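 Purified recombinant kinases under optimized conditions with peptide substrates. ATP was set at each kinase's Km. Phosphorylation was read by microfluidic mobility-shift separation of substrate and product; IC50 determined.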

[4] = Half life in tumor of RT112/luc1 cells implanted in athymic nude mouse at 5 mg/kg, iv by LC/MS/MS analysis; assay type: ADME, organism-based, Neoplasm; set-up: dose 5 mg/kg, route intravenous
Method in brief: (§2)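 Female athymic nude mice carried subcutaneous RT112/luc1 tumors (5×10^6 cells, 50% Matrigel; about 300–400 mm3). Dosing was either 5 mg/kg iv by tail vein in NMP/PEG200 (1:9) or 20 mg/kg oral suspension in PEG300/D5W (2:1). Groups of mice (n = 4) were sacrificed at 0.083–24 h. Plasma and tumor levels were measured by LC-MS/MS (LOQ 5 ng/mL, 10 ng/g).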

[5] = test system: Tumour; assay: Drug uptake in tumour of nude Rowett rat bearing human RT112 cells at 4.25 mg/kg, po administered as a single dose after 3 hrs by LC-MS/MS analysis; assay type: ADME, organism-based, Neoplasm, RT-112; set-up: dose 4.25 mg/kg, route oral; settings: in vivo
Method in brief: (§3)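 Nude Rowett rats bearing subcutaneous RT112 tumors (n = 4) received a single gavage of monophosphate salt at 4.25 or 8.51 mg/kg free base in acetate buffer pH 4.6/PEG300. Tumors were collected at intervals after dosing, frozen and homogenized in an equal volume of ice-cold PBS. Compound levels were measured by LC-MS/MS (LOQ 3 ng/mL).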

[6] = test system: BaF3; assay: Antiproliferative activity against mouse wild type BAF3 cells assessed as decrease in cell viability by luminescence-based assay
Method in brief: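 IL-3-independent BaF3 or BaF3 Tel-TK cells were grown in RPMI-1640 with 10% FBS and seeded at 4250 cells/well in 384-well plates. Compound serially diluted in DMSO was pin-transferred, followed by 48 h at 37 °C, 5% CO2. Viability was read by Bright-Glo luciferase luminescence.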

[7] = test system: RT-112; assay: Antitumor activity against human RT112 cells xenografted in athymic nude mouse assessed as tumor growth inhibition at 10 mg/kg, po administered for 12 days; assay type: functional, organism-based; set-up: dose 10 mg/kg
Method in brief: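 Female HsdNpa:Athymic Nude-nu mice received RT112/luc1 cells (luciferase retroviral line; about 1–2×10^5 cells) into the bladder lumen. Oral treatment started 14 days after inoculation: suspension in PEG300/D5W (2:1) at 10 or 30 mg/kg/qd for 12 days. Tumor burden was measured by IVIS bioluminescence 10 min after iv D-luciferin. T/C was computed from change in light emission; ANOVA with Dunnett's test.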

[8] = Half life in plasma of RT112/luc1 cells implanted athymic nude mouse at 5 mg/kg, iv by LC/MS/MS analysis; assay type: ADME, organism-based; set-up: dose 5 mg/kg, route intravenous; method in brief: as §2
[9] = molecular target: Phosphatidylinositol 4,5-bisphosphate 3-kinase catalytic subunit beta isoform (Homo sapiens, UniProt P42338); assay: Inhibition of recombinant PI3Kbeta by luminescent kinase assay
[10] = test system: Tumour; assay: Drug uptake in tumor of nude rowett rat bearing human RT112 cells at 4.25 mg/kg, po administered as a single dose after 16 hrs by LC-MS/MS analysis; assay type: ADME, organism-based, Neoplasm, RT-112; set-up: dose 4.25 mg/kg, route oral; settings: in vivo; method in brief: as §3
[11] = molecular target: Tyrosine-protein kinase HCK (Homo sapiens, UniProt P08631); assay: Inhibition of recombinant HCK; method in brief: as §1
[12] = molecular target: Cytochrome P450 2C9 (Homo sapiens, UniProt P11712); assay: Inhibition of CYP2C9 using MFC as substrate; assay type: ADME
Method in brief: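 Human CYP450 inhibition was measured with isoform-specific fluorogenic probe substrates: CEC for 1A2 and 2C19, MFC for 2C9, AMMC for 2D6. Incubation was at 37 °C with an NADPH-regenerating system in 384-well format. Metabolite was quantified by fluorescence, and IC50 was obtained by curve fitting.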

[13] = Inhibition of LCK-B-mediated proliferation of mouse BAF3 cells transformed with Tel-kinase construct; assay type: cell-based
Method in brief: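 Murine BaF3 cells made IL-3-independent by a Tel-kinase fusion were grown in RPMI-1640 with 10% FBS. Cells were seeded at 4250 per well with DMSO-diluted compound and incubated 48 h at 37 °C. Viability was read by Bright-Glo luminescence.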

[14] = molecular target: Mitogen-activated protein kinase 14 (Homo sapiens, UniProt Q16539); assay: Inhibition of recombinant p38alpha; method in brief: as §1
[15] = test system: Mus musculus; assay: Antiangiogenic activity in FVB mouse agar chamber model assessed as inhibition of VEGF-induced angiogenesis at 10 to 50 mg/kg, po administered for 4 days; assay type: functional, organism-based
Method in brief: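 Female FVB mice implanted subcutaneously with perfluoroalkoxy-Teflon chambers holding 0.8% agar with 20 U/mL heparin, with or without dog VEGF 2 μg/mL or bFGF 0.3 μg/mL. Oral dosing at 10, 30, 50 mg/kg/day in 10% NMP/PEG300 (5 mL/kg), started before implantation and continued 3 days. Capsules were removed 24 h after the last dose. Readout was capsule weight and Tie-2 by ELISA, as % inhibition against vehicle and no-growth-factor background.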

[16] = molecular target: Tyrosine-protein kinase SYK (Homo sapiens, UniProt P43405); assay: Inhibition of recombinant SYK
Method in brief: (§4)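 Purified recombinant kinases under optimized conditions, with peptide substrates and ATP at each kinase's Km. Phosphorylation was read out by microfluidic mobility shift, and IC50 values were obtained.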

[17] = Inhibition of recombinant PKA
Method in brief: (§5)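 Purified recombinant kinases with peptide substrates and ATP at each kinase's Km. Read-out was microfluidic mobility shift.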

[18] = molecular target: Vascular endothelial growth factor receptor 2 (Homo sapiens, UniProt P35968); assay: Inhibition of recombinant VEGFR2; method in brief: as §4
[19] = molecular target: MAP kinase-activated protein kinase 2 (Homo sapiens, UniProt P49137); assay: Inhibition of recombinant MK2; method in brief: as §5
[20] = test system: Rattus norvegicus; assay: Toxicity in nude Rowett rat xenografted with human RT112 cells assessed as weight loss at 15 mg/kg, po qd administered for 20 days; assay type: organism-based, RT-112; set-up: dose 15 mg/kg, route oral; settings: in vivo, 480 h
Method in brief: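 Female nude Rowett rats carried subcutaneous RT112 tumors (1 × 10^6 cells in Matrigel), starting at about 100 mm3. The monophosphate salt was gavaged daily for 20 days at 5, 10 or 15 mg/kg (free base) in acetate buffer pH 4.6/PEG300 (1:1), n = 8. Body weight and morbidity were monitored; ANOVA with Dunnett's test.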

Cytochrome P450 2C9, sequence (P11712 whole entry, canonical isoform): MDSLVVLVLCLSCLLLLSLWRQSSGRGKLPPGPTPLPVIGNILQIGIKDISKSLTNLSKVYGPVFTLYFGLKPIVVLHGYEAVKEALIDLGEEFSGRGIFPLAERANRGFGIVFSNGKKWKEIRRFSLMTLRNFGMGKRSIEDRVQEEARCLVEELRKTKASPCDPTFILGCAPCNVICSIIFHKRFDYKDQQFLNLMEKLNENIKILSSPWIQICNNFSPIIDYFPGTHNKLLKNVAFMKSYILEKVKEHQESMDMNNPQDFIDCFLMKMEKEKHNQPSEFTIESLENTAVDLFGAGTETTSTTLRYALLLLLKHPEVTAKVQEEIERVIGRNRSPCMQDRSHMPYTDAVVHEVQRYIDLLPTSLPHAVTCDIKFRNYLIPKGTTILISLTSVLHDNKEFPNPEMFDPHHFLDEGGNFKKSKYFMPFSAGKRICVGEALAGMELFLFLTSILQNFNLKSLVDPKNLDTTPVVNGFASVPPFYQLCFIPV
MAP kinase-activated protein kinase 2, sequence (P49137 whole entry): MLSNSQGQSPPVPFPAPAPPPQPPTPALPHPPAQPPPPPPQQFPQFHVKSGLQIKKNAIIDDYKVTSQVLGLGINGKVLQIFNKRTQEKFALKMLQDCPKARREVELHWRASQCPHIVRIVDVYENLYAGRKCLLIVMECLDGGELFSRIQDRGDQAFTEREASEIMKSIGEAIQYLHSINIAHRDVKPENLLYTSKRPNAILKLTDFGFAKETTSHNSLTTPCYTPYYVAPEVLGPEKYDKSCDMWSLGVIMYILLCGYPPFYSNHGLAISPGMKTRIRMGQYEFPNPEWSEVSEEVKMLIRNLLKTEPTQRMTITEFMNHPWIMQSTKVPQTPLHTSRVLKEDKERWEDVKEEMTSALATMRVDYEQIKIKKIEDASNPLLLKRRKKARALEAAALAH
Vascular endothelial growth factor receptor 2, sequence (P35968 whole entry): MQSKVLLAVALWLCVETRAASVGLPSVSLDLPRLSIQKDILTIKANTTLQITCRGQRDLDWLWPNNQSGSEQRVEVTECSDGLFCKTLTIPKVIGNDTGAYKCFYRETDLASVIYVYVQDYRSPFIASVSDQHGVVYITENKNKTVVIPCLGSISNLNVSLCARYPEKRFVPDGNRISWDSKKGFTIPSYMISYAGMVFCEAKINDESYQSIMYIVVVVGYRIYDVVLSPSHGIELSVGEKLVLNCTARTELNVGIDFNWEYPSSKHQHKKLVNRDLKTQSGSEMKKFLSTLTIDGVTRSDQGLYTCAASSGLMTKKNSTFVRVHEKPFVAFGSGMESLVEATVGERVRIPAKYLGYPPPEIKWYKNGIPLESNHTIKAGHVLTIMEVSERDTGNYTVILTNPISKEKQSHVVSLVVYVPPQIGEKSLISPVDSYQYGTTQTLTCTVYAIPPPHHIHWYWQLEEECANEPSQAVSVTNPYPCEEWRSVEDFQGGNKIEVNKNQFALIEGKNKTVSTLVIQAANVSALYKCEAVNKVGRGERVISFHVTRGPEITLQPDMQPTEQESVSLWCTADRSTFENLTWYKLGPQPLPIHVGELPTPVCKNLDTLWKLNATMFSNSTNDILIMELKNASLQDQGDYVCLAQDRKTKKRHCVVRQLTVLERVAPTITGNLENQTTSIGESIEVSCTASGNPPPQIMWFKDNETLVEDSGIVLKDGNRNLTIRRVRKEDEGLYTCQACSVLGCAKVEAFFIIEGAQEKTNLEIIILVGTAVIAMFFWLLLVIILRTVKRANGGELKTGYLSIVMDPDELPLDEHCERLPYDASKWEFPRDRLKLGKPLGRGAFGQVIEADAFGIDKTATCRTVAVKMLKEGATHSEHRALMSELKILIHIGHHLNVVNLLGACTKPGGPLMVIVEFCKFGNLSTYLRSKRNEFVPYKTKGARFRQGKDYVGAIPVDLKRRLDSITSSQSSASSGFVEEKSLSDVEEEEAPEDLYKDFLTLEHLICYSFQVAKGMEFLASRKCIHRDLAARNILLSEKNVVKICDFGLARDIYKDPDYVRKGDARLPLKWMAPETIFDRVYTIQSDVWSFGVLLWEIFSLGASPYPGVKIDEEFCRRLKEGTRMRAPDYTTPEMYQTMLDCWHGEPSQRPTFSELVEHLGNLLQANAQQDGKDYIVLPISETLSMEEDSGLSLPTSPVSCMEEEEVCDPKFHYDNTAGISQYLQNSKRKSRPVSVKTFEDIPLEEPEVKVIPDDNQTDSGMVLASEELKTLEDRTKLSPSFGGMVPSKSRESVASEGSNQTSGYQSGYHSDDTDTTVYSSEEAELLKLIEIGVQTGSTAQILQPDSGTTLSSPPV
MAP kinase-activated protein kinase 5, sequence (Q8IW41 whole entry): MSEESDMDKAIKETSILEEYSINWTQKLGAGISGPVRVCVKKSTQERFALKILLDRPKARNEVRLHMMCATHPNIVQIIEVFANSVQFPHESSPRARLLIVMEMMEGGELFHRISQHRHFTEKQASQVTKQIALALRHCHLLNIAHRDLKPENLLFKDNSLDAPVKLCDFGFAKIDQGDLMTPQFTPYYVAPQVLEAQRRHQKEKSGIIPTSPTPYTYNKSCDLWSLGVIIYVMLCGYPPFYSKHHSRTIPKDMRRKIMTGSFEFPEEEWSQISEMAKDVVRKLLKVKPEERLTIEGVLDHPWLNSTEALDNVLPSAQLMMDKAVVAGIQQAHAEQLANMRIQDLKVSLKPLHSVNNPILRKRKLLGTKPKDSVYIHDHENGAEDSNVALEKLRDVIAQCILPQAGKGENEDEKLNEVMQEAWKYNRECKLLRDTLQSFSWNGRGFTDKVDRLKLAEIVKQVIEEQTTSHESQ
Phosphatidylinositol 4,5-bisphosphate 3-kinase catalytic subunit beta isoform, sequence (P42338 whole entry, canonical isoform): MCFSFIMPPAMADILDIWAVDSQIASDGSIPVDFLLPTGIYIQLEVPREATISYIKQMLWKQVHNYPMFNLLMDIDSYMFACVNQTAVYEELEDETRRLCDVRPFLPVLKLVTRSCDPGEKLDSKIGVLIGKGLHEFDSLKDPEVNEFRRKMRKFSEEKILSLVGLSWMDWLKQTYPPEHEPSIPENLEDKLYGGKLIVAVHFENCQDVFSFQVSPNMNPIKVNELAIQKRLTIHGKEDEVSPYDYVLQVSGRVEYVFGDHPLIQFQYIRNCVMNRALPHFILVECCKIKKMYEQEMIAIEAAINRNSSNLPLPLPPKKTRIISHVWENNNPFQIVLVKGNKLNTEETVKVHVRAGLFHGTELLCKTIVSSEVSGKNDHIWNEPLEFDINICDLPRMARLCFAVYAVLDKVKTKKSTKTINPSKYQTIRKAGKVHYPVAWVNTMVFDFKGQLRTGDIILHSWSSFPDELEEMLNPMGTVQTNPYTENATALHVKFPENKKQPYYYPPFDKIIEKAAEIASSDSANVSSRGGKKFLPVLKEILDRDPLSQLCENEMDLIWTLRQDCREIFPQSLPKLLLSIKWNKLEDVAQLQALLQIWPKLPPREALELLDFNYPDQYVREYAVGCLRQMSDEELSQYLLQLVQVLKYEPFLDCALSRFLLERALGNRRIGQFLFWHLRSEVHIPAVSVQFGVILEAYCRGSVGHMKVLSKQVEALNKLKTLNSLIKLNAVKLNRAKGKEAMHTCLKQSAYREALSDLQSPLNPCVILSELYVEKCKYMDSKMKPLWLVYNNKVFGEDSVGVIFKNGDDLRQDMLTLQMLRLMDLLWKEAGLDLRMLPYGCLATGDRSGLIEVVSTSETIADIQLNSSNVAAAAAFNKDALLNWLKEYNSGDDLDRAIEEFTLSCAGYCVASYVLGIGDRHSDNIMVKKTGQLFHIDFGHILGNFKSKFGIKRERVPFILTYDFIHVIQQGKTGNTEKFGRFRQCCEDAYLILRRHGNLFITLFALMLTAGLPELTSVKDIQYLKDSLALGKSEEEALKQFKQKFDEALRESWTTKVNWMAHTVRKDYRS
Tyrosine-protein kinase HCK, sequence (P08631 whole entry): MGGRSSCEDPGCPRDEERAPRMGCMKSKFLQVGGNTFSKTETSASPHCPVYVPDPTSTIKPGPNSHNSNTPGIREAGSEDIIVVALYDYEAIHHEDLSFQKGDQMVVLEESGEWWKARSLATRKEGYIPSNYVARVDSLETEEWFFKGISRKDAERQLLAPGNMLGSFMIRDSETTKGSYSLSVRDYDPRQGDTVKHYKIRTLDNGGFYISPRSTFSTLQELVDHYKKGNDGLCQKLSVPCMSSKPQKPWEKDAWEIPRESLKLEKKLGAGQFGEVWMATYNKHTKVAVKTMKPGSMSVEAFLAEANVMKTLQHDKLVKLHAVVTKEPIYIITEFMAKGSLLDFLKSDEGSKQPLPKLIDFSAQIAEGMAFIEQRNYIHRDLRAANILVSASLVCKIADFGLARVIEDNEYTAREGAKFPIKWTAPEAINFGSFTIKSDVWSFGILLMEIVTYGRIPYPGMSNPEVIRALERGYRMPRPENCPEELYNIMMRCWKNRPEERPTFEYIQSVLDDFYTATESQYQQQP
Mitogen-activated protein kinase 14, sequence (Q16539 whole entry): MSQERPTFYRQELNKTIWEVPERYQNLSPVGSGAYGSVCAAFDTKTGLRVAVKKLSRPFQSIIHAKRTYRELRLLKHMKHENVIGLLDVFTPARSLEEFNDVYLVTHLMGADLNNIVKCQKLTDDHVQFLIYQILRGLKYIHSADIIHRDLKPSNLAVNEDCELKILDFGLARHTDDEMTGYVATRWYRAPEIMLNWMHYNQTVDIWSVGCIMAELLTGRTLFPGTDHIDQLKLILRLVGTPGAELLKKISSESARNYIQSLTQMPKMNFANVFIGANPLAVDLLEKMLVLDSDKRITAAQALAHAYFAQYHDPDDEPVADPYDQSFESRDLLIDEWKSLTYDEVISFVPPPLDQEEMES

Q: With `CCN1CCN(c2ccc(Nc3cc(N(C)C(=O)Nc4c(Cl)c(OC)cc(OC)c4Cl)ncn3)cc2)CC1.O=P(O)(O)O` [INFIGRATINIB PHOSPHATE] as the compound, how does the clearance [1] read?
A: 55 mL/min/kg

Q: What about the IC50 [2] of the same compound?
A: 0.032 µM

Q: What about the IC50 [3] of the same compound?
A: > 10 µM

Q: And the half-life [4]?
A: 6.7 h

Q: And the Drug uptake [5]?
A: 0.83 nmol/g

Q: What about the IC50 [6] of the same compound?
A: 1.86 µM

Q: What about the inhibition [7] of the same compound?
A: Active

Q: And the half-life [8]?
A: 9.3 h

Q: What about the IC50 [9] of the same compound?
A: > 9 µM

Q: What about the Drug uptake [10] of the same compound?
A: 0.3 nmol/g

Q: What about the IC50 [11] of the same compound?
A: > 10 µM

Q: What about the IC50 [12] of the same compound?
A: > 10 µM

Q: And the IC50 [13]?
A: 2.48 µM

Q: What about the IC50 [14] of the same compound?
A: > 10 µM

Q: What about the inhibition [15] of the same compound?
A: inactive

Q: What about the IC50 [16] of the same compound?
A: > 10 µM

Q: What about the IC50 [17] of the same compound?
A: > 10 µM

Q: And the IC50 [18]?
A: 0.18 µM

Q: What about the IC50 [19] of the same compound?
A: > 10 µM

Q: And the Activity [20]?
A: 9%
